Laboratory results reported in ChEMBL document CHEMBL3860041, “Synthesis, biological evaluation and molecular modeling study of some new methoxylated 2-benzylthio-quinazoline-4(3H)-ones as nonclassical antifolates” (Bioorg Med Chem Lett, 2016).

Experiments:
[1] = Growth inhibition of human NCI-322M cells at 10 uM after 48 hrs by SRB assay relative to control; format: functional; settings: read-out: GI
Summary of the method: (§1)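 NCI 60-cell-line panel, nine tumor subpanels; compounds tested at a single dose of 10 μM in the primary screen.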

[2] = Growth inhibition of human Hs 578T cells at 10 uM after 48 hrs by SRB assay relative to control; format: functional; settings: read-out: GI; summary of the method: as §1
[3] = Growth inhibition of human UACC257 cells at 10 uM after 48 hrs by SRB assay relative to control; format: functional; settings: UACC-257, 48 h, read-out: GI
Summary of the method: (§2)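 Primary screen across the full NCI 60 human tumour cell line panel, which covers nine tumour subpanels. A single dose of 10 μM was applied to each line, and growth was recorded for each cell line.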

[4] = Growth inhibition of human SN12C cells at 10 uM after 48 hrs by SRB assay relative to control; format: functional; settings: read-out: GI; summary of the method: as §2
[5] = Growth inhibition of human BT549 cells at 10 uM after 48 hrs by SRB assay relative to control; format: functional; settings: BT-549, 48 h, read-out: GI; summary of the method: as §1
[6] = Growth inhibition of human PC3 cells at 10 uM after 48 hrs by SRB assay relative to control; format: functional; settings: PC-3, 48 h, read-out: GI; summary of the method: as §1
[7] = Growth inhibition of human SW620 cells at 10 uM after 48 hrs by SRB assay relative to control; format: functional; settings: SW-620, 48 h, read-out: GI; summary of the method: as §2
[8] = Growth inhibition of human UACC62 cells at 10 uM after 48 hrs by SRB assay relative to control; format: functional; settings: UACC-62, 48 h, read-out: GI; summary of the method: as §2
Dihydrofolate reductase = molecular target: T1, Dihydrofolate reductase (Bos taurus, UniProt P00376); assay: Inhibition of bovine liver DHFR preincubated for 2 mins followed by addition of FH2 as substrate and NADPH
T1 sequence (P00376 whole entry): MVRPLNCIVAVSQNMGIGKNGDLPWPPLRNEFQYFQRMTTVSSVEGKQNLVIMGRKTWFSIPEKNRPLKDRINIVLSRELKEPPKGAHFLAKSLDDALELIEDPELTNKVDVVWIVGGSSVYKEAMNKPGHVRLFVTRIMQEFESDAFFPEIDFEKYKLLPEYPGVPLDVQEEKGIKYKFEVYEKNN

[9] = Growth inhibition of human U251 cells at 10 uM after 48 hrs by SRB assay relative to control; format: functional; settings: U-251, 48 h, read-out: GI; summary of the method: as §2
[10] = Growth inhibition of human MALME-3M cells at 10 uM after 48 hrs by SRB assay relative to control; format: functional; settings: read-out: GI; summary of the method: as §1
[11] = Growth inhibition of human T47D cells at 10 uM after 48 hrs by SRB assay relative to control; format: functional; settings: read-out: GI; summary of the method: as §2
[12] = Growth inhibition of human SK-MEL-28 cells at 10 uM after 48 hrs by SRB assay relative to control; format: functional; settings: SK-MEL-28, 48 h, read-out: GI; summary of the method: as §2
[13] = Growth inhibition of human A498 cells at 10 uM after 48 hrs by SRB assay relative to control; format: functional; settings: A498, 48 h, read-out: GI; summary of the method: as §1
[14] = Growth inhibition of human HCC2998 cells at 10 uM after 48 hrs by SRB assay relative to control; format: functional; settings: HCC 2998, 48 h, read-out: GI; summary of the method: as §1
[15] = Growth inhibition of human OVCAR3 cells at 10 uM after 48 hrs by SRB assay relative to control; format: functional; settings: OVCAR-3, 48 h, read-out: GI; summary of the method: as §1
[16] = Growth inhibition of human NCI-H460 cells at 10 uM after 48 hrs by SRB assay relative to control; format: functional; settings: NCI-H460, 48 h, read-out: GI; summary of the method: as §1
[17] = Growth inhibition of human HCT116 cells at 10 uM after 48 hrs by SRB assay relative to control; format: functional; settings: HCT-116, 48 h, read-out: GI; summary of the method: as §1
[18] = Growth inhibition of human K562 cells at 10 uM after 48 hrs by SRB assay relative to control; format: functional; settings: K562, 48 h, read-out: GI; summary of the method: as §1
[19] = Growth inhibition of human RXF393 cells at 10 uM after 48 hrs by SRB assay relative to control; format: functional; settings: RXF 393, 48 h, read-out: GI; summary of the method: as §1
[20] = Growth inhibition of human ACHN cells at 10 uM after 48 hrs by SRB assay relative to control; format: functional; settings: read-out: GI; summary of the method: as §1
[21] = Growth inhibition of human NCI/ADR-RES cells at 10 uM after 48 hrs by SRB assay relative to control; format: functional; settings: read-out: GI; summary of the method: as §1
[22] = Growth inhibition of human Caki1 cells at 10 uM after 48 hrs by SRB assay relative to control; format: functional; settings: CAKI-1, 48 h, read-out: GI; summary of the method: as §1
[23] = Growth inhibition of human SK-MEL-2 cells at 10 uM after 48 hrs by SRB assay relative to control; format: functional; settings: SK-MEL-2, 48 h, read-out: GI; summary of the method: as §2
[24] = Growth inhibition of human NCI-H23 cells at 10 uM after 48 hrs by SRB assay relative to control; format: functional; settings: NCI-H23, 48 h, read-out: GI; summary of the method: as §1
[25] = Growth inhibition of human SF539 cells at 10 uM after 48 hrs by SRB assay relative to control; format: functional; settings: SF-539, 48 h, read-out: GI; summary of the method: as §1
[26] = Growth inhibition of human LOXIMVI cells at 10 uM after 48 hrs by SRB assay relative to control; format: functional; settings: LOX IMVI, read-out: GI; summary of the method: as §1
Cancer cell lines [27] = assay: Potency index, ratio of 5-fluorouracil GI50 to compound GI50 for human colon cancer cells; format: functional
Summary of the method: (§3)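 GI50 for each cell line came from NCI panel testing over a 5-log dose range, with 5-fluorouracil tested alongside as the reference drug. The index relates the 5-fluorouracil GI50 to the compound GI50 within each tumour subpanel.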

Cancer cell lines [28] = assay: Potency index, ratio of 5-fluorouracil GI50 to compound GI50 for human non-small cell lung cancer cells; format: functional; summary of the method: as §3
[29] = Growth inhibition of human ovarian cancer cells after 48 hrs by SRB assay; format: functional; settings: Cancer cell lines
Summary of the method: (§4)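 Follow-up NCI panel testing over a 5-log dose range for each cell line. GI50, TGI and LC50 were monitored, with 5-fluorouracil run as the positive control. Values are grouped by tumour subpanel.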

Leukemia cell = assay: Potency index, ratio of 5-fluorouracil GI50 to compound GI50 for human leukemia cells; format: functional; summary of the method: as §3
[30] = Growth inhibition of human CNS cancer cells after 48 hrs by SRB assay; format: functional; settings: Cancer cell lines
Summary of the method: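 Five-log dose range against NCI tumor cell lines, monitoring GI50, TGI and LC50 for each cell line; MG-MID values derived across the panel; 5-fluorouracil positive control.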

Cancer cell lines [31] = assay: Potency index, ratio of 5-fluorouracil GI50 to compound GI50 for human prostate cancer cells; format: functional; summary of the method: as §3
Cancer cell lines [32] = assay: Potency index, ratio of 5-fluorouracil GI50 to compound GI50 for human breast cancer cells; format: functional; summary of the method: as §3
Melanoma cell = assay: Potency index, ratio of 5-fluorouracil GI50 to compound GI50 for human melanoma cells; format: functional; summary of the method: as §3
[33] = Growth inhibition of human leukemia cells after 48 hrs by SRB assay; format: functional; settings: Leukemia cell; summary of the method: as §4

SMILES | inhibition of growth at 10 µM [1] | inhibition of growth at 10 µM [2] | inhibition of growth at 10 µM [3] | inhibition of growth at 10 µM [4] | inhibition of growth at 10 µM [5] | inhibition of growth at 10 µM [6] | inhibition of growth at 10 µM [7] | inhibition of growth at 10 µM [8] | IC50 (Dihydrofolate reductase) | inhibition of growth at 10 µM [9] | inhibition of growth at 10 µM [10] | inhibition of growth at 10 µM [11] | inhibition of growth at 10 µM [12] | inhibition of growth at 10 µM [14] | inhibition of growth at 10 µM [15] | inhibition of growth at 10 µM [16] | inhibition of growth at 10 µM [17] | inhibition of growth at 10 µM [18] | inhibition of growth at 10 µM [19] | inhibition of growth at 10 µM [20] | further results
COc1cc(CSc2nc3ccc(Cl)cc3c(=O)n2-c2ccccc2)cc(OC)c1OC | 14.3% | < 10% | 10.3% | 24% | < 10% | 26.8% | 20.3% | 35.9% | 0.8 µM | 11.4% | 23.5% | 29.1% | < 10% | 20% | 22.2% | < 10% | 38.2% | 61.8% | 31.1% | 21.1% | inhibition of growth at 10 µM [13]: 18.3%; inhibition of growth at 10 µM [21]: 24.5%; inhibition of growth at 10 µM [22]: 26.1%; inhibition of growth at 10 µM [23]: 22.5%; inhibition of growth at 10 µM [24]: 21%; inhibition of growth at 10 µM [25]: 21.1%; inhibition of growth at 10 µM [26]: 20.7%
COc1ccc(-n2c(SCc3cc(OC)c(OC)c(OC)c3)nc3ccc(Cl)cc3c2=O)cc1 | < 10% | 13.9% | 11.2% | 18.3% | < 10% | 37.7% | < 10% | 33.9% | 3 µM | < 10% | < 10% | 23.9% | < 10% | < 10% | < 10% | 10.3% | 33.3% | 28.6% | 25.9% | 16.4% | inhibition of growth at 10 µM [13]: 49.1%; inhibition of growth at 10 µM [21]: 10.7%; inhibition of growth at 10 µM [22]: 33%; inhibition of growth at 10 µM [23]: < 10%; inhibition of growth at 10 µM [24]: 20.2%; inhibition of growth at 10 µM [25]: 12.7%; inhibition of growth at 10 µM [26]: 18%
COc1cc2nc(SCc3cc(OC)c(OC)c(OC)c3)n(Cc3ccccc3)c(=O)c2cc1OC | 54.6% | 73.3% | 36.7% | 58.8% | 83.2% | 51.2% | 66.6% | 76.6% | 2 µM | 71% | 78.1% | 64.1% | 60.8% | 59.2% | 93.8% | 77.7% | 85.4% | 89.8% | 95.5% | 60.8% | RatioGI50 (Cancer cell lines [27]): 2 - 10; RatioGI50 (Cancer cell lines [28]): 2 - 10; GI50 [29]: 6.4 µM; LC50 (50% lethal concentration) [29]: > 100 µM; TGI [29]: 62.7 µM; RatioGI50 (Leukemia cell): 2 - 10; GI50 [30]: 3.4 µM; LC50 (lethal concentration, 50% net cell kill) [30]: 80.6 µM; TGI [30]: 24.5 µM; RatioGI50 (Cancer cell lines [31]): 2 - 10; inhibition of growth at 10 µM [22]: 74.3%; RatioGI50 (Cancer cell lines [32]): 2 - 10; RatioGI50 (Melanoma cell): 2 - 10; inhibition of growth at 10 µM [24]: 79.6%; inhibition of growth at 10 µM [26]: 62.3%; GI50 [33]: 1.9 µM; TGI [33]: > 100 µM; CC50 ([33]; read-out: LC50 (the source's name)): > 100 µM
COc1ccc(CSc2nc3cc(OC)c(OC)cc3c(=O)n2-c2ccc(OC)cc2OC)cc1 | 19.4% | 13.3% | < 10% | < 10% | < 10% | 44.4% | < 10% | 19.8% | 0.3 µM | < 10% | 17.4% | 24.4% | < 10% | < 10% | < 10% | < 10% | 37.2% | 12.9% | 24.5% | < 10% | inhibition of growth at 10 µM [13]: 41.4%; inhibition of growth at 10 µM [21]: 20.5%; inhibition of growth at 10 µM [22]: 31.3%; inhibition of growth at 10 µM [23]: < 10%; inhibition of growth at 10 µM [24]: 21.7%; inhibition of growth at 10 µM [25]: < 10%; inhibition of growth at 10 µM [26]: 16.6%
COc1cc2nc(SCc3cc(OC)c(OC)c(OC)c3)n(-c3ccccc3OC)c(=O)c2cc1OC | 14.9% | 39.2% | < 10% | < 10% | 12.5% | 38.9% | 23.6% | 27.5% | 0.8 µM | 13.2% | 37% | 11.4% | 21.1% | < 10% | 51.8% | 16.6% | 12% | 72.7% | 22% | 11.5% | inhibition of growth at 10 µM [13]: 74.6%; inhibition of growth at 10 µM [21]: 37.1%; inhibition of growth at 10 µM [22]: 57.1%; inhibition of growth at 10 µM [23]: < 10%; inhibition of growth at 10 µM [24]: 20.1%; inhibition of growth at 10 µM [25]: 10.1%; inhibition of growth at 10 µM [26]: 22.7%
